Test results published in PMC8278208 (Toxicology Reports, 2021).

Assays:
K562 cancer cells = assay: Cell morphological observation by light microscope, K562; format: cell-based, human; conditions: high concentrations (10 mM shown at 72 h), also at 48 and 96 h
[1] = test system: doxorubicin-sensitive K562 leukemia cells; assay: Cell viability, resazurin assay, K562; format: cell-based, human; conditions: for cell viability percentage vs control group: K562, 48, 72, and 96 h
How it was run: (§1)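 Cells seeded at 5×10^4 cells mL⁻¹ and exposed to a range of test compound concentrations for 48, 72 and 96 h. Resazurin solution (0.1 mg mL⁻¹) was then added, followed by a further 4 h incubation. Fluorescence was read at ex 570/em 590 nm. % viability = (F treated/F untreated control) × 100. Three independent experiments, mean ± S.E.; Student's t-test versus untreated control, p<0.05.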

[2] = Cell viability, resazurin assay, K562; format: cell-based, human; conditions: human, K562 cells (doxorubicin-sensitive leukemia)
How it was run: as §1

[3] = test system: doxorubicin-resistant K562/Dox (P-glycoprotein-overexpression) leukemia cells; assay: Cell viability, resazurin assay, K562/Dox; format: cell-based, human; conditions: K562/Dox, 48, 72, and 96 h
How it was run: as §1

[4] = Cell viability, resazurin assay, K562/Dox; format: cell-based, human; conditions: human
How it was run: as §1

[5] = molecular target: human serum albumin (HSA) (Homo sapiens, UniProt P02768); assay: Fluorescence quenching of HSA by 4-HBA or VA; format: binding; conditions: for fluorescence quenching mechanism: from temperature dependence of Ksv and Kq; for quenching rate constant Kq ± SE: τ0 5 ns; for enthalpy change ΔH / entropy change ΔS: from Kb at 298 and 310 K
human serum albumin (HSA), sequence (P02768 25-609): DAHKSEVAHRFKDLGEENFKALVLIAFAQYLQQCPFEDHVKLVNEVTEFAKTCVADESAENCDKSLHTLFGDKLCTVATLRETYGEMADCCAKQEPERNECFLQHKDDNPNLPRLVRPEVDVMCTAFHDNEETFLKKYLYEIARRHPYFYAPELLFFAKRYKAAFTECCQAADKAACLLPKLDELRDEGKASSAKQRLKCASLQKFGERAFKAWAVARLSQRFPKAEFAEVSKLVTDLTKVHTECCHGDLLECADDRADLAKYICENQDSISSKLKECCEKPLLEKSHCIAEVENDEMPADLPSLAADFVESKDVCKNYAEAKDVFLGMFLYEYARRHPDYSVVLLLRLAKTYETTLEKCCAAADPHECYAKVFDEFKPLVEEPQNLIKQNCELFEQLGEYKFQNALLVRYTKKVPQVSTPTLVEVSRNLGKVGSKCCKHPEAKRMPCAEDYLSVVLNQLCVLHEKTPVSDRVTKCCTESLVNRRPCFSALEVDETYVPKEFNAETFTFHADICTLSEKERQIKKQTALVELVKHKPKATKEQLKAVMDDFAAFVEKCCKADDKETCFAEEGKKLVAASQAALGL
How it was run: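 HSA (1 μM) in PBS was titrated with test compound to final 0–10,000 μM. Intrinsic fluorescence was recorded at ex 280 nm, em 290–500 nm, slits 5 nm, 1.0 cm cell, at 298 and 310 K and pH 6, 7.4 and 8. Intensity at 342 nm was fitted by Stern–Volmer (τ0 5 ns) for KSV/Kq and by double-log plot for Kb and n. ΔH, ΔS and ΔG were derived from these fits.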

[6] = 0.01, 0.05, 0.1, 0.5, 1, and 5 mM
[7] = 298 and 310 K, pHs 7.4, 6.0 and 8.0

For `O=C(O)c1ccc(O)cc1` [4-HBA, 4-Hydroxybenzoic acid], the “morphological changes in treated cells” value (K562 cancer cells) was “rough cells, shrinking cells, irregular shape cells, and membrane blebbing”, the cell viability percentage ([1]; K562, 10 mM, 48 h) was “did not significantly change” and the “cell viability percentage vs control group” value [1, 6] was “did not significantly change”. The viability at 72 h, 10 mM [2] was 90.3 ± 0.96%, the viability at 96 h, 10 mM [2] was 87.6 ± 1.01% and the “cell viability percentage vs control group” value [3, 6] was “did not significantly change”. It also gave a viability at 48 h, 10 mM [4] of 75.4 ± 8.61%, a viability at 72 h, 10 mM [4] of 70.4 ± 5.21% and a viability at 96 h, 10 mM [4] of 66.3 ± 7.67%. For the same compound, the “concentrations at which fluorescence intensity of HSA decreased” value (“concentrations … of HSA decreased” for short) [5, 7] was 5–10,000 μM, the “concentrations … of HSA decreased” value ([5]; PBS pH 7.4, 298 K, 1 μM HSA) was 5–10,000 μM and the fluorescence quenching mechanism [5] was “static quenching mechanism”. For the same compound, the “Gibbs binding free energy change ΔG” value ([5]; pH 6.0, 298 K) was -4.178 kcal/mol, the “Stern-Volmer quenching constant KSV ± SE” value ([5]; pH 6.0, 298 K) was 4.4982 ± 2.10 × 10^3 L mole^−1 and the “number of binding site n ± SE” value ([5]; pH 6.0, 298 K) was 0.8623 ± 0.05. For the same compound, the “quenching rate constant Kq ± SE” value ([5]; pH 6.0, 298 K) was 0.8996 ± 0.42 × 10^12 L. mole^−1 s^−1, the “Gibbs binding free energy change ΔG” value ([5]; pH 6.0, 310 K) was -3.769 kcal/mol and the “Stern-Volmer quenching constant KSV ± SE” value ([5]; pH 6.0, 310 K) was 4.2857 ± 0.93 × 10^3 L mole^−1. The “number of binding site n ± SE” value ([5]; pH 6.0, 310 K) was 0.9016 ± 0.06, the “quenching rate constant Kq ± SE” value ([5]; pH 6.0, 310 K) was 0.8572 ± 0.19 × 10^12 L. mole^−1 s^−1 and the “enthalpy change ΔH” value ([5]; pH 6.0) was -14.3 kcal/mol. For the same compound, the “entropy change ΔS” value ([5]; pH 6.0) was −142.12 J. mol^−1 K^−1, the “Gibbs binding free energy change ΔG” value ([5]; pH 7.4, 298 K) was -2.753 kcal/mol and the “Stern-Volmer quenching constant KSV ± SE” value ([5]; pH 7.4, 298 K) was 3.0657 ± 1.18 × 10^3 L mole^−1. For the same compound, the “number of binding site n ± SE” value ([5]; pH 7.4, 298 K) was 0.6130 ± 0.05, the “quenching rate constant Kq ± SE” value ([5]; pH 7.4, 298 K) was 0.6131 ± 0.24 × 10^12 L. mole^−1 s^−1 and the “Gibbs binding free energy change ΔG” value ([5]; pH 7.4, 310 K) was -2.36 kcal/mol. For the same compound, the “Stern-Volmer quenching constant KSV ± SE” value ([5]; pH 7.4, 310 K) was 2.7164 ± 0.27 × 10^3 L mole^−1, the “number of binding site n ± SE” value ([5]; pH 7.4, 310 K) was 0.7235 ± 0.05 and the “quenching rate constant Kq ± SE” value ([5]; pH 7.4, 310 K) was 0.5433 ± 0.05 × 10^12 L. mole^−1 s^−1. The “enthalpy change ΔH” value ([5]; pH 7.4) was -12.42 kcal/mol, the “entropy change ΔS” value ([5]; pH 7.4) was −135.72 J. mol^−1 K^−1 and the “Gibbs binding free energy change ΔG” value ([5]; pH 8.0, 298 K) was -3.623 kcal/mol. For the same compound, the “Stern-Volmer quenching constant KSV ± SE” value ([5]; pH 8.0, 298 K) was 1.8046 ± 0.51 × 10^3 L mole^−1, the “number of binding site n ± SE” value ([5]; pH 8.0, 298 K) was 0.8005 ± 0.11 and the “quenching rate constant Kq ± SE” value ([5]; pH 8.0, 298 K) was 0.3609 ± 0.10 × 10^12 L. mole^−1 s^−1. The “Gibbs binding free energy change ΔG” value ([5]; pH 8.0, 310 K) was -3.382 kcal/mol, the “Stern-Volmer quenching constant KSV ± SE” value ([5]; pH 8.0, 310 K) was 1.4572 ± 0.25 × 10^3 L mole^−1 and the “number of binding site n ± SE” value ([5]; pH 8.0, 310 K) was 1.0784 ± 0.29. The “quenching rate constant Kq ± SE” value ([5]; pH 8.0, 310 K) was 0.2914 ± 0.05 × 10^12 L. mole^−1 s^−1, the “enthalpy change ΔH” value ([5]; pH 8.0) was -9.661 kcal/mol and the “entropy change ΔS” value ([5]; pH 8.0) was −84.76 J. mol^−1 K^−1.
In the case of `COc1cc(C(=O)O)ccc1O` [VA, 4-hydroxy-3-methoxybenzoic acid], the “morphological changes in treated cells” value (K562 cancer cells) is reported as “rough cells, shrinking cells, irregular shape cells, and membrane blebbing”, the “cell viability percentage vs control group” value ([1]; 0.01, 0.05, 0.1, 0.5, and 1 mM) is reported as “did not significantly change” and the viability at 48 h, 5 mM [2] is reported as 79.8 ± 3.98%. For the same compound, the viability at 48 h, 10 mM [2] was 70.6 ± 2.93%, the viability at 72 h, 5 mM [2] was 81.3 ± 6.51% and the viability at 72 h, 10 mM [2] was 58 ± 5.46%. The viability at 96 h, 5 mM [2] was 82.9 ± 5.89%, the viability at 96 h, 10 mM [2] was 56.7 ± 18.2% and the “cell viability percentage vs control group” value ([3]; 0.01, 0.05, 0.1, 0.5, and 1 mM) was “did not significantly change”. The viability at 48 h, 5 mM [4] was 75.3 ± 6.23%, the viability at 48 h, 10 mM [4] was 53.5 ± 10.7% and the viability at 72 h, 5 mM [4] was 70.7 ± 11.1%. The viability at 72 h, 10 mM [4] was 41 ± 5.78%, the viability at 96 h, 5 mM [4] was 65.5 ± 2.36% and the viability at 96 h, 10 mM [4] was 35.9 ± 3.61%. For the same compound, the “concentrations … of HSA decreased” value [5, 7] was 2,000 to 10,000 μM, the “concentrations … of HSA decreased” value ([5]; PBS pH 7.4, 298 K, 1 μM HSA) was 2,000 to 10,000 μM and the fluorescence quenching mechanism [5] was “dynamic quenching mechanism”. The “Gibbs binding free energy change ΔG” value ([5]; pH 6.0, 298 K) was -3.411 kcal/mol, the “Stern-Volmer quenching constant KSV ± SE” value ([5]; pH 6.0, 298 K) was 1.2621 ± 0.19 × 10^3 L mole^−1 and the “number of binding site n ± SE” value ([5]; pH 6.0, 298 K) was 0.7071 ± 0.08. For the same compound, the “quenching rate constant Kq ± SE” value ([5]; pH 6.0, 298 K) was 0.2524 ± 0.04 × 10^12 L. mole^−1 s^−1, the “Gibbs binding free energy change ΔG” value ([5]; pH 6.0, 310 K) was -3.109 kcal/mol and the “Stern-Volmer quenching constant KSV ± SE” value ([5]; pH 6.0, 310 K) was 1.4092 ± 0.09 × 10^3 L mole^−1. For the same compound, the “number of binding site n ± SE” value ([5]; pH 6.0, 310 K) was 0.6174 ± 0.08, the “quenching rate constant Kq ± SE” value ([5]; pH 6.0, 310 K) was 0.2818 ± 0.02 × 10^12 L. mole^−1 s^−1 and the “enthalpy change ΔH” value ([5]; pH 6.0) was -10.9 kcal/mol. The “entropy change ΔS” value ([5]; pH 6.0) was −105.08 J. mol^−1 K^−1, the “Gibbs binding free energy change ΔG” value ([5]; pH 7.4, 298 K) was -2.737 kcal/mol and the “Stern-Volmer quenching constant KSV ± SE” value ([5]; pH 7.4, 298 K) was 0.7564 ± 0.03 × 10^3 L mole^−1. For the same compound, the “number of binding site n ± SE” value ([5]; pH 7.4, 298 K) was 0.5786 ± 0.03, the “quenching rate constant Kq ± SE” value ([5]; pH 7.4, 298 K) was 0.1513 ± 0.01 × 10^12 L. mole^−1 s^−1 and the “Gibbs binding free energy change ΔG” value ([5]; pH 7.4, 310 K) was -2.35 kcal/mol. The “Stern-Volmer quenching constant KSV ± SE” value ([5]; pH 7.4, 310 K) was 0.8312 ± 0.09 × 10^3 L mole^−1, the “number of binding site n ± SE” value ([5]; pH 7.4, 310 K) was 0.3816 ± 0.09 and the “quenching rate constant Kq ± SE” value ([5]; pH 7.4, 310 K) was 0.1662 ± 0.02 × 10^12 L. mole^−1 s^−1. The “enthalpy change ΔH” value ([5]; pH 7.4) was -12.45 kcal/mol, the “entropy change ΔS” value ([5]; pH 7.4) was −136.42 J. mol^−1 K^−1 and the “Gibbs binding free energy change ΔG” value ([5]; pH 8.0, 298 K) was -3.069 kcal/mol. For the same compound, the “Stern-Volmer quenching constant KSV ± SE” value ([5]; pH 8.0, 298 K) was 0.7592 ± 0.06 × 10^3 L mole^−1, the “number of binding site n ± SE” value ([5]; pH 8.0, 298 K) was 0.6340 ± 0.04 and the “quenching rate constant Kq ± SE” value ([5]; pH 8.0, 298 K) was 0.1518 ± 0.01 × 10^12 L. mole^−1 s^−1. For the same compound, the “Gibbs binding free energy change ΔG” value ([5]; pH 8.0, 310 K) was -2.99 kcal/mol, the “Stern-Volmer quenching constant KSV ± SE” value ([5]; pH 8.0, 310 K) was 1.0384 ± 0.07 × 10^3 L mole^−1 and the “number of binding site n ± SE” value ([5]; pH 8.0, 310 K) was 0.5257 ± 0.08. The “quenching rate constant Kq ± SE” value ([5]; pH 8.0, 310 K) was 0.2077 ± 0.01 × 10^12 L. mole^−1 s^−1, the “enthalpy change ΔH” value ([5]; pH 8.0) was -5.062 kcal/mol and the “entropy change ΔS” value ([5]; pH 8.0) was −27.97 J. mol^−1 K^−1.
